Paper PMC5110367 (Nature chemical biology, 2016)
Changes are numbered by the printed parent chain. Like-named read-outs stand apart in the source and are kept apart here.

Experiments:
Y464D-PPARα = biological target: T1, Y464D-PPARα (Mus musculus, UniProt P23204, Y464D); assay: Thermal shift assay of Y464D-PPARα with ligands; assay type: binding
T1 sequence (P23204 1-468 Y464D): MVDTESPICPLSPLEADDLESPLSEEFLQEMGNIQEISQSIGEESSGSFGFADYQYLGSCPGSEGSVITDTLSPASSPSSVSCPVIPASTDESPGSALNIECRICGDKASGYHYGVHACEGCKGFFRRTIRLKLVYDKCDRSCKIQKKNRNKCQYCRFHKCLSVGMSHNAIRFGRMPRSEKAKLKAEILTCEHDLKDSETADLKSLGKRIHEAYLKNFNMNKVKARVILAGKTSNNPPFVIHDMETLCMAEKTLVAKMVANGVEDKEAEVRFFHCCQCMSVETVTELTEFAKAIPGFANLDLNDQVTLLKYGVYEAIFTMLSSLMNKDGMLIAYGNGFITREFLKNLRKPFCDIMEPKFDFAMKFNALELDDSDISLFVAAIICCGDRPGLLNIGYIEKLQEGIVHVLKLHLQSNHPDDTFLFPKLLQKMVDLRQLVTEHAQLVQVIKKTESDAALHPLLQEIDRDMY
Method in brief: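 Differential scanning fluorimetry used purified Y464D-PPARα protein (0.5–1 μg per reaction) in kit thermal shift buffer with dye, with or without test compound. The real-time cycler ran 25°C for 2 min, then 70 cycles of 27°C 15 s/26°C 1 min with 1°C auto-increment. Signal was read on the ROX filter, and melting temperature (Tm) was derived.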

[1] = test system: Ppara-null hippocampal neurons; assay: Dendritic spine density; assay type: cell-based, mouse; conditions: Ppara-null neurons transduced with lenti-FL-Ppara or lenti-Y464D-Ppara
Method in brief: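 Ppara-null hippocampal neurons were taken from E18 fetuses and treated with 10 μM AraC to remove glia. They were differentiated 9–10 days, then transduced 48 h with lentivirions carrying GFP (vector), FL-Ppara or Y464D-Ppara. Neurons then received vehicle (DMSO) or test compound for 24 h. They were stained with Dylight-554-phalloidin, and spine density was scored by fluorescence microscopy.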

FL-Ppara = biological target: T2, FL-Ppara (Mus musculus, UniProt P23204); assay type: cell-based; conditions: Ppara-null astrocytes transduced with lenti-FL-Ppara, 4 h
T2 sequence (P23204 1-468): T1 sequence (P23204 1-468 Y464D) with D464Y

primary mouse astrocytes = assay: MTT cell viability of tk-PPREx3-Luc-transfected astrocytes; assay type: cell-based; conditions: higher concentrations, 4 h
CREB promoter = assay: ChIP analyses of the CREB promoter; assay type: cell-based; conditions: ChIP followed by real-time PCR
Y464D-Ppara = biological target: T3, Y464D-Ppara (Mus musculus, UniProt P23204, Y464D); assay type: cell-based; conditions: Ppara-null astrocytes transduced with lenti-Y464D-Ppara, 4 h
T3 sequence (P23204 1-468 Y464D): T1 sequence (P23204 1-468 Y464D)

[2] = test system: Ppara-null hippocampal neurons; assay type: cell-based, mouse
Method in brief: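 Cell lysates were made in RIPA buffer with protease/phosphatase inhibitors, needle-sheared, rotated 30 min at 4°C and spun at 18,000 × g. Samples of 15–30 μg were run on 10% or 12% SDS gels and semidry-transferred to nitrocellulose. Anti-CREB (1:1000) was applied overnight at 4°C, then IR-dye secondary (1:17,000) for 45 min at room temperature. Infrared imaging followed, with densitometry normalised to loading controls.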

[3] = test system: PPRE-driven luciferase activity; assay: PPRE-luciferase assay in Ppara-null astrocytes transduced with empty vector; assay type: cell-based, mouse; conditions: 4 h
Method in brief: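 Ppara-null astrocytes came from mixed glial cultures of 7-d-old pups. They were transduced 48 h with empty-vector lentivirions and transfected with tk-PPREx3-Luc reporter. After 24 h they were treated with different doses of test compound for 4 h, then luciferase activity was read. Values are mean ± SD of three independent experiments.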

[4] = Ppara-null neurons transduced with FL-Ppara
[5] = Ppara-null neurons transduced with lenti-Y314D-Ppara
[6] = Ppara-null neurons transduced with lenti-Y464D-Ppara
[7] = Ppara-null neurons transduced with lenti-Y464D/Y314D-Ppara

Compound: CCCCCCCCC=CCCCCCCCC(N)=O [OCT, 9-octadecenamide]
- effect on Tm (Y464D-PPARα): did not alter the Tm
- density of dendritic spines [1]: stimulated the density of spines only when Ppara-null neurons were transduced with lenti-FL-Ppara, but not lenti-Y464D-Ppara
- PPRE-luciferase reporter activity (FL-Ppara): markedly induced PPRE reporter activity
- cytotoxicity (MTT) (primary mouse astrocytes): significant level of cytotoxicity
- recruitment of PPARα and PGC1α to the CREB promoter (CREB promoter): stimulated the recruitment of PPARα and its coactivator PGC1α to the CREB promoter
- PPRE-luciferase activity (Y464D-Ppara): unable to stimulate PPRE-luciferase activity
- expression of CREB [2, 4]: stimulated the expression of CREB
- expression of CREB [2, 5]: only partially restored the expression of CREB
- expression of CREB [2, 6]: remained unable to increase the expression of CREB
- expression of CREB [2, 7]: remained unable to increase the expression of CREB
- PPRE-driven luciferase activity [3]: remained unable to induce PPRE-driven luciferase activity

Compound: CCCCCCCCCCCCCCCC(N)=O [HEX, hexadecanamide]
- effect on Tm (Y464D-PPARα): did not alter the Tm
- density of dendritic spines [1]: stimulated the density of spines only when Ppara-null neurons were transduced with lenti-FL-Ppara, but not lenti-Y464D-Ppara
- PPRE-luciferase reporter activity (FL-Ppara): markedly induced PPRE reporter activity
- cytotoxicity (MTT) (primary mouse astrocytes): significant level of cytotoxicity
- recruitment of PPARα and PGC1α to the CREB promoter (CREB promoter): stimulated the recruitment of PPARα and its coactivator PGC1α to the CREB promoter
- PPRE-luciferase activity (Y464D-Ppara): unable to stimulate PPRE-luciferase activity
- expression of CREB [2, 4]: stimulated the expression of CREB
- expression of CREB [2, 5]: only partially restored the expression of CREB
- expression of CREB [2, 6]: remained unable to increase the expression of CREB
- expression of CREB [2, 7]: remained unable to increase the expression of CREB
- PPRE-driven luciferase activity [3]: remained unable to induce PPRE-driven luciferase activity
